Measurements taken from ChEMBL document CHEMBL3526002, “Tissue distribution and identification of radioactivity components at elimination phase after oral administration of [¹⁴C]CS-1036, an α-amylase inhibitor, to rats” (Drug Metab Dispos, 2013).

Experiments:
Parameters in all cases: dose 5 mg/kg, dosed compound name [14C]CS-1036, route oral
Details in all cases: in vivo
Thymus [1] = experiment: Drug uptake in albino F344/DuCrlCrlj rat thymus at 5 mg/kg, po after 8 hrs by liquid scintillation counting; type: ADME, organism-based
[2] = Drug uptake in albino F344/DuCrlCrlj rat bone marrow at 5 mg/kg, po after 168 hrs by liquid scintillation counting; type: ADME, organism-based
[3] = Drug uptake in albino F344/DuCrlCrlj rat fat assessed as ng equivalent of CS-1036 at 5 mg/kg, po after 168 hrs by liquid scintillation counting; type: ADME, organism-based, Adipose tissue
Outline: (§1)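 Male F344/DuCrlCrlj rats (bought at 7 weeks, acclimatized 5–6 days; 159–167 g; n = 3 per time point) received a single oral dose of [14C]CS-1036 at 5 mg/kg. White adipose tissue was collected after abdominal aortic bleeding at 1, 4, 8, 24, 72, 168 or 336 h. Samples were counted by LSC with external-standard efficiency correction. Results were converted to ng equivalents per g from specific activity and sample weight.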

[4] = Drug uptake in albino F344/DuCrlCrlj rat bone marrow assessed as ng equivalent of CS-1036 at 5 mg/kg, po after 4 hrs by liquid scintillation counting; type: ADME, organism-based
Cerebellum [5] = experiment: Drug uptake in albino F344/DuCrlCrlj rat cerebellum assessed as ng equivalent of CS-1036 at 5 mg/kg, po after 1 hr by liquid scintillation counting; type: ADME, organism-based
Cerebellum [6] = experiment: Drug uptake in albino F344/DuCrlCrlj rat cerebellum at 5 mg/kg, po after 336 hrs by liquid scintillation counting; type: ADME, organism-based
Harderian gland [7] = experiment: Drug uptake in albino F344/DuCrlCrlj rat harderian gland at 5 mg/kg, po after 72 hrs by liquid scintillation counting; type: ADME, organism-based
Small intestine = experiment: Drug uptake in albino F344/DuCrlCrlj rat small intestine at 5 mg/kg, po after 336 hrs by liquid scintillation counting; type: ADME, organism-based
Heart = experiment: Drug uptake in albino F344/DuCrlCrlj rat heart at 5 mg/kg, po after 1 hr by liquid scintillation counting; type: ADME, organism-based
Stomach [8] = experiment: Drug uptake in albino F344/DuCrlCrlj rat stomach at 5 mg/kg, po after 4 hrs by liquid scintillation counting; type: ADME, organism-based
[9] = Drug uptake in albino F344/DuCrlCrlj rat fat assessed as ng equivalent of CS-1036 at 5 mg/kg, po after 4 hrs by liquid scintillation counting; type: ADME, organism-based, Adipose tissue; outline: as §1
[10] = Drug uptake in albino F344/DuCrlCrlj rat pituitary gland assessed as ng equivalent of CS-1036 at 5 mg/kg, po after 24 hrs by liquid scintillation counting; type: ADME, organism-based
Pancreas [11] = experiment: Drug uptake in albino F344/DuCrlCrlj rat pancreas assessed as ng equivalent of CS-1036 at 5 mg/kg, po after 1 hr by liquid scintillation counting; type: ADME, organism-based
Blood = experiment: Drug uptake in albino F344/DuCrlCrlj rat blood assessed as ng equivalent of CS-1036 at 5 mg/kg, po after 72 hrs by liquid scintillation counting; type: ADME, organism-based
Outline: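 Male F344/DuCrlCrlj rats (159–167 g; n = 3 per time point) received a single oral dose of [14C]CS-1036 at 5 mg/kg. Blood was taken from the abdominal aorta at 1, 4, 8, 24, 72, 168 and 336 h. Radioactivity was counted by LSC with external-standard efficiency correction. Results were converted to ng equivalent of CS-1036/ml using specific activity and sample volume, and reported as mean + S.D.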

Adrenal gland [12] = experiment: Drug uptake in albino F344/DuCrlCrlj rat adrenal gland assessed as ng equivalent of CS-1036 at 5 mg/kg, po after 24 hrs by liquid scintillation counting; type: ADME, organism-based
Aorta [13] = experiment: Drug uptake in albino F344/DuCrlCrlj rat aorta at 5 mg/kg, po after 336 hrs by liquid scintillation counting; type: ADME, organism-based
[14] = Drug uptake in albino F344/DuCrlCrlj rat brown fat at 5 mg/kg, po after 4 hrs by liquid scintillation counting; type: ADME, organism-based, Brown adipose tissue
Adrenal gland [15] = experiment: Drug uptake in albino F344/DuCrlCrlj rat adrenal gland at 5 mg/kg, po after 1 hr by liquid scintillation counting; type: ADME, organism-based
Large intestine [16] = experiment: Drug uptake in albino F344/DuCrlCrlj rat large intestine assessed as ng equivalent of CS-1036 at 5 mg/kg, po after 4 hrs by liquid scintillation counting; type: ADME, organism-based
[17] = Drug uptake in albino F344/DuCrlCrlj rat mandibular gland assessed as ng equivalent of CS-1036 at 5 mg/kg, po after 24 hrs by liquid scintillation counting; type: ADME, organism-based
Pancreas [18] = experiment: Drug uptake in albino F344/DuCrlCrlj rat pancreas at 5 mg/kg, po after 336 hrs by liquid scintillation counting; type: ADME, organism-based
Large intestine [19] = experiment: Drug uptake in albino F344/DuCrlCrlj rat large intestine at 5 mg/kg, po after 1 hr by liquid scintillation counting; type: ADME, organism-based
Lung = experiment: Drug uptake in albino F344/DuCrlCrlj rat lung assessed as ng equivalent of CS-1036 at 5 mg/kg, po after 8 hrs by liquid scintillation counting; type: ADME, organism-based
[20] = Drug uptake in albino F344/DuCrlCrlj rat bone marrow at 5 mg/kg, po after 1 hr by liquid scintillation counting; type: ADME, organism-based
Zone of skin = experiment: Drug uptake in albino F344/DuCrlCrlj rat skin at 5 mg/kg, po after 1 hr by liquid scintillation counting; type: ADME, organism-based
Aorta [21] = experiment: Drug uptake in albino F344/DuCrlCrlj rat aorta assessed as ng equivalent of CS-1036 at 5 mg/kg, po after 168 hrs by liquid scintillation counting; type: ADME, organism-based
Kidney [22] = experiment: Drug uptake in albino F344/DuCrlCrlj rat kidney at 5 mg/kg, po after 72 hrs by liquid scintillation counting; type: ADME, organism-based
Kidney [23] = experiment: Drug uptake in albino F344/DuCrlCrlj rat kidney at 5 mg/kg, po after 8 hrs by liquid scintillation counting; type: ADME, organism-based
Thymus [24] = experiment: Drug uptake in albino F344/DuCrlCrlj rat thymus assessed as ng equivalent of CS-1036 at 5 mg/kg, po after 72 hrs by liquid scintillation counting; type: ADME, organism-based
Stomach [25] = experiment: Drug uptake in albino F344/DuCrlCrlj rat stomach at 5 mg/kg, po after 8 hrs by liquid scintillation counting; type: ADME, organism-based
Aorta [26] = experiment: Drug uptake in albino F344/DuCrlCrlj rat aorta assessed as ng equivalent of CS-1036 at 5 mg/kg, po after 336 hrs by liquid scintillation counting; type: ADME, organism-based
Harderian gland [27] = experiment: Drug uptake in albino F344/DuCrlCrlj rat harderian gland at 5 mg/kg, po after 336 hrs by liquid scintillation counting; type: ADME, organism-based
Harderian gland [28] = experiment: Drug uptake in albino F344/DuCrlCrlj rat harderian gland assessed as ng equivalent of CS-1036 at 5 mg/kg, po after 24 hrs by liquid scintillation counting; type: ADME, organism-based
Large intestine [29] = experiment: Drug uptake in albino F344/DuCrlCrlj rat large intestine assessed as ng equivalent of CS-1036 at 5 mg/kg, po after 1 hr by liquid scintillation counting; type: ADME, organism-based
Kidney [30] = experiment: Drug uptake in albino F344/DuCrlCrlj rat kidney assessed as ng equivalent of CS-1036 at 5 mg/kg, po after 336 hrs by liquid scintillation counting; type: ADME, organism-based

Work on `C[C@H]1O[C@@H](O[C@H]2[C@H](O)[C@@H](O)[C@@H](O[14C@H]3[14C@H](O)[14CH2]N[14C@@H]3[14CH2]O)O[C@@H]2CO)[C@H](O)[C@@H](O)[C@@H]1O` yielded a Radiolabel recovery (Thymus [1]) of 43.4 ngequiv/g, a Radiolabel recovery [2] of 47 ngequiv/g and a Radiolabel recovery [3] of 64 ngequiv/g. For the same compound, the Radiolabel recovery [4] was 7.9 ngequiv/g, the Radiolabel recovery (Cerebellum [5]) was 0.79 ngequiv/g and the Radiolabel recovery (Cerebellum [6]) was 5.41 ngequiv/g. It also gave a Radiolabel recovery (Harderian gland [7]) of 119 ngequiv/g, a Radiolabel recovery (Small intestine) of 6.54 ngequiv/g and a Radiolabel recovery (Heart) of 27.9 ngequiv/g. For the same compound, the Radiolabel recovery (Stomach [8]) was 129 ngequiv/g, the Radiolabel recovery [9] was 1.74 ngequiv/g and the Radiolabel recovery [10] was 33.1 ngequiv/g. The Radiolabel recovery (Pancreas [11]) was 11 ngequiv/g, the Radiolabel recovery (Blood) was 6.6 ngequiv/ml and the Radiolabel recovery (Adrenal gland [12]) was 20.2 ngequiv/g. It also gave a Radiolabel recovery (Aorta [13]) of 11 ngequiv/g, a Radiolabel recovery [14] of 25.8 ngequiv/g and a Radiolabel recovery (Adrenal gland [15]) of 32.2 ngequiv/g. It also gave a Radiolabel recovery (Large intestine [16]) of 6620 ngequiv/g, a Radiolabel recovery [17] of 9 ngequiv/g and a Radiolabel recovery (Pancreas [18]) of 25.4 ngequiv/g. The Radiolabel recovery (Large intestine [19]) was 1070 ngequiv/g, the Radiolabel recovery (Lung) was 72.1 ngequiv/g and the Radiolabel recovery [20] was 34.9 ngequiv/g. For the same compound, the Radiolabel recovery (Zone of skin) was 38.3 ngequiv/g, the Radiolabel recovery (Aorta [21]) was 6.8 ngequiv/g and the Radiolabel recovery (Kidney [22]) was 77.9 ngequiv/g. The Radiolabel recovery (Kidney [23]) was 1320 ngequiv/g, the Radiolabel recovery (Thymus [24]) was 6.6 ngequiv/g and the Radiolabel recovery (Stomach [25]) was 135 ngequiv/g. The Radiolabel recovery (Aorta [26]) was 10.8 ngequiv/g, the Radiolabel recovery (Harderian gland [27]) was 5.08 ngequiv/g and the Radiolabel recovery (Harderian gland [28]) was 88 ngequiv/g. For the same compound, the Radiolabel recovery (Large intestine [29]) was 1080 ngequiv/g and the Radiolabel recovery (Kidney [30]) was 4.9 ngequiv/g.
